Converted amounts (≈) assume the structure as drawn.
Key:
[1] = target: T1, PYRAZINAMIDASE/NICOTINAMIDAS PNCA (PZase) (Mycobacterium bovis) (UniProt Q93SP7); test: Activity of pyrazinamidase in Mycobacterium bovis BCG Pasteur assessed as compound turnover per ml of microbial cells after 30 mins by calorimetric analysis; settings: Mycobacterium tuberculosis variant bovis BCG
T1 sequence (whole entry): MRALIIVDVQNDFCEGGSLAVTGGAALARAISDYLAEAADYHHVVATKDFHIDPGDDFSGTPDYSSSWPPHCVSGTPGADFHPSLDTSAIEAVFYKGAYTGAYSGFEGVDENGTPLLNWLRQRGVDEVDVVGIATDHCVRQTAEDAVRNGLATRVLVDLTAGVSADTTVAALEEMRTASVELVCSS
How it was run: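 Whole-cell colorimetric amidase assay: log-phase cells were pelleted and resuspended in sterile water with 0.05% tyloxapol. Substrate (PZA or 5-Cl PZA) was added to 2 mM at 37°C with shaking and sampled at intervals. Clarified aliquots received ferrous ammonium sulfate (20 mM final), stood 30 min at 4°C, were re-spun, and were read at OD468. Extinction coefficients were 0.68 (PA) and 0.47 (5-Cl PA) per mM. Activity is nmol/min per ml of cells (OD600).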

[2] = tested on: Mycolicibacterium smegmatis; test: Antimicrobial activity against Mycobacterium smegmatis mc27092 harboring Mycobacterium tuberculosis H37Ra attBL5:::Ptc::pzaAMsmeg after 48 hrs by broth microdilution method at pH 6; type: functional; settings: mc27092, 48 h
[3] = tested on: Mycolicibacterium smegmatis; test: Antimicrobial activity against Mycobacterium smegmatis mc27092 harboring Mycobacterium tuberculosis H37Ra attBL5:::Ptc::pzaAMsmeg after 11 days by broth microdilution method at pH 6.8; type: functional; settings: mc27092, 264 h
How it was run: (§1)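 Tubercle bacilli were diluted to 10^6 CFU/ml in supplemented 7H9 containing graded PZA or 5-Cl PZA, at pH 6.0 or neutral pH 6.8. Cultures were incubated 11 days at 37°C. The MIC is the lowest concentration blocking visible growth. Integrated amidase constructs were induced with 50 ng/ml anhydrotetracycline.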

[4] = tested on: Mycolicibacterium smegmatis; test: Antimicrobial activity against Mycobacterium smegmatis mc27093 harboring Mycobacterium tuberculosis H37Ra attBL5:::Ptc::pzaA from Mycobacterium tuberculosis after 11 days by broth microdilution method at pH 6; type: functional; settings: mc27093, 264 h; how it was run: as §1
[5] = tested on: Mycolicibacterium smegmatis; test: Antimicrobial activity against Mycobacterium smegmatis mc27093 harboring Mycobacterium tuberculosis H37Ra attBL5:::Ptc::pzaA from Mycobacterium tuberculosis after 11 days by broth microdilution method at pH 6.8; type: functional; settings: mc27093, 264 h; how it was run: as §1
[6] = tested on: Mycobacterium tuberculosis variant bovis BCG; test: Antimicrobial activity against Mycobacterium bovis BCG Pasteur after 11 days by broth microdilution method at pH 6; type: functional; settings: 264 h; how it was run: as §1
[7] = tested on: Mycobacterium tuberculosis variant bovis BCG; test: Antimicrobial activity against Mycobacterium bovis BCG Pasteur after 11 days by broth microdilution method at pH 6.8; type: functional; settings: 264 h; how it was run: as §1

**Q.** With `NC(=O)c1cnc(Cl)cn1` as the compound, how does the Activity [1] read?
**A.** 0.11 nmol/min

**Q.** What about the MIC [2] of the same compound?
**A.** 25 µg/mL (≈ 159 µM)

**Q.** What about the MIC [3] of the same compound?
**A.** 12.5 µg/mL (≈ 79.3 µM)

**Q.** And the MIC [4]?
**A.** 200 µg/mL (≈ 1270 µM)

**Q.** What about the MIC [5] of the same compound?
**A.** 12.5 µg/mL (≈ 79.3 µM)

**Q.** What about the MIC [6] of the same compound?
**A.** 25 µg/mL (≈ 159 µM)

**Q.** And the MIC [7]?
**A.** 100 µg/mL (≈ 635 µM)

**Q.** What does the source list for `NC(=O)c1cnccn1` [PYRAZINAMIDE]?
**A.** Activity [1]: 0.015 nmol/min; MIC [2]: 62.5 µg/mL (≈ 508 µM); MIC [3]: > 1000 µg/mL; MIC [4]: 12.5 µg/mL (≈ 102 µM); MIC [5]: 12.5 µg/mL (≈ 102 µM); MIC [6]: 50 µg/mL (≈ 406 µM); MIC [7]: 25 µg/mL (≈ 203 µM)
